A short description of data set [1]: Cytotoxicity assay. Format: cell-based. Particulars: human, TZM-GFP cells. An outline of the steps: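 TZM-GFP cells were plated at 1 × 10^4 cells per well and exposed continuously to increasing concentrations of test compound for 72 h. Viable cells were counted by XTT. CC50 came from a log(inhibitor) vs normalized response, variable-slope fit for each independent assay, then averaged. Runs were in duplicate across at least two independent experiments; mean ± SD.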

For data set [2], the system named is HIV-1NL4-3. Put plainly: Anti-HIV-1 assay in TZM-GFP cells. Format: cell-based. Particulars: for inhibition at 2 µM: Human immunodeficiency virus 1, read-out: Inhibition at 2 μmol/L; for inhibition at 20 µM: Human immunodeficiency virus 1, read-out: Inhibition at 20 μmol/L; for Inhibition at 2 μmol/L: 2 μmol/L compound. The method in brief:
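TZM-GFP cells seeded at 1 × 10^4 per well; after 24 h, medium replaced with test compound at 20 μmol/L, with actives retested at 2 μmol/L. HIV-1NL4-3 (HEK 293FT-transfection stock, MT2-propagated, PEG-concentrated) added at MOI 1 24 h later. After 48 h, GFP-positive cells counted by imaging; inhibition relative to DMSO controls. Duplicates, at least two independent experiments.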

A short description of data set [3]: Microsomal stability assay, mouse liver microsomes. The data set is classed as in vitro ADME. Particulars: for half-life at 1 μmol/L: mouse, pH 7.4. In general terms: Microsomes from liver hold many membrane-bound enzymes, among them those of drug oxidation.
Data set [4] in a line: Microsomal stability assay, human liver microsomes. The data set is classed as in vitro ADME. Particulars: for half-life at 1 μmol/L: human, pH 7.4.

As usually defined, the CC50 is the concentration that lowers cell viability or growth by half. A word on the half-life: it is the time needed for the level to fall by half in the phase considered. Low readings indicate fast loss, high ones slow loss.

“Also recorded” adds a separate entry of the source. Where a SMILES comes first, the peptide text is derived from it. The star is where a group is joined. Bz = O=C(c1ccccc1)*; NHPh = c1ccc(N*)cc1 Some results are limits rather than exact numbers.

Regarding `CN(C(=O)[C@H](Cc1ccccc1)NC(=O)CNC(=O)c1ccccc1)c1ccc(F)cc1` [Compound 22, (S)-N-(2-((1-((4-Fluorophenyl)(methyl)amino)-1-oxo-3-phenylpropan-2-yl)amino)-2-oxoethyl)benzamide], in data set [1], the 50% cytotoxic concentration (CC50) at 72 h was more than 50 µM. In data set [2], the inhibition at 2 µM turned out to be 12% and the inhibition at 20 µM worked out at 97%.

Turning to `CN(C(=O)[C@H](Cc1ccccc1)NC(=O)CC1NC(=O)NC1=O)c1ccc(F)cc1` (stereo partly drawn) [Compound 6, (2S)-2-(2-(2,5-Dioxoimidazolidin-4-yl)acetamido)-N-(4-fluorophenyl)-N-methyl-3-phenylpropanamide], the CC50 at 72 h in data set [1] was more than 50 µM.

Regarding `CN(C(=O)[C@H](Cc1ccccc1)NC(=O)CNC(=O)c1ccccc1)c1ccc(Cl)cc1` [Compound 20, (S)-N-(2-((1-((4-Chlorophenyl)(methyl)amino)-1-oxo-3-phenylpropan-2-yl)amino)-2-oxoethyl)benzamide], the half-life at 1 μmol/L in data set [3] amounted to 13 min; in data set [4], 36 min. Moreover, in data set [3] (relative to PF74), the “fold increase of half-life over PF74 in MLMs” value was 22 fold. Besides, the CC50 at 72 h in data set [1] is more than 50 µM. The “fold increase of half-life over PF74 in HLMs” value in data set [4] (relative to PF74) was 51 fold.

In the case of `CN(C(=O)[C@H](Cc1ccccc1)NC(=O)CNC(=O)c1ccccc1)c1cccc(Cl)c1` [Compound 21, (S)-N-(2-((1-((3-Chlorophenyl)(methyl)amino)-1-oxo-3-phenylpropan-2-yl)amino)-2-oxoethyl)benzamide], the CC50 at 72 h in data set [1] was more than 50 µM. Moreover, in data set [2], the inhibition at 2 µM amounted to 40% and the inhibition at 20 µM came out at 95%.

`Cc1cn(CC(=O)N[C@@H](Cc2ccccc2)C(=O)N(C)c2cccc(F)c2)c(=O)[nH]c1=O` [Compound 13, (S)-N-(3-Fluorophenyl)-N-methyl-2-(2-(5-methyl-2,4-dioxo-3,4-dihydropyrimidin-1(2H)-yl)acetamido)-3-phenylpropanamide] displayed a 50% cytotoxic concentration (CC50) at 72 h in data set [1] of more than 50 µM. Besides, in data set [2], the inhibition at 2 µM was 0% and the inhibition at 20 µM amounted to 74%.

In the case of `Cc1ccc(N(C)C(=O)[C@H](Cc2ccccc2)NC(=O)CC2NC(=O)NC2=O)cc1` (stereo partly drawn) [Compound 3, (2S)-2-(2-(2,5-Dioxoimidazolidin-4-yl)acetamido)-N-methyl-3-phenyl-N-(p-tolyl)propanamide], the CC50 at 72 h in data set [1] is more than 50 µM. Besides, in data set [2], the inhibition at 2 µM stood at 2% and the inhibition at 20 µM came out at 62%.

`CN(C(=O)[C@H](Cc1ccccc1)NC(=O)CC1NC(=O)NC1=O)c1cccc(F)c1` (stereo partly drawn) [Compound 7, (2S)-2-(2-(2,5-Dioxoimidazolidin-4-yl)acetamido)-N-(3-fluorophenyl)-N-methyl-3-phenylpropanamide] had a CC50 at 72 h in data set [1] of more than 50 µM.

Take `CCN(C(=O)[C@H](Cc1ccccc1)NC(=O)CNC(=O)c1ccccc1)c1ccccc1` [Compound 26, (S)-N-(2-((1-(Ethyl(phenyl)amino)-1-oxo-3-phenylpropan-2-yl)amino)-2-oxoethyl)benzamide]: the half-life at 1 μmol/L worked out at 2.4 min in data set [3] and 14 min in data set [4]. For the same compound, the 50% cytotoxic concentration (CC50) at 72 h in data set [1] was more than 50 µM.

In the case of `CN(C(=O)[C@H](Cc1ccccc1)NC(=O)CC1NC(=O)NC1=O)c1ccc(Cl)cc1` (stereo partly drawn) [Compound 4, (2S)-N-(4-Chlorophenyl)-2-(2-(2,5-dioxoimidazolidin-4-yl)acetamido)-N-methyl-3-phenylpropanamide], the CC50 at 72 h in data set [1] was more than 50 µM. In addition, the “Inhibition at 2 μmol/L” value in data set [2] (HIV-1 in TZM-GFP cells) is “inhibited HIV-1 weakly”. The “Inhibition at 20 μmol/L” value in data set [2] (20 μmol/L compound, HIV-1 in TZM-GFP cells) is “almost completely”. Further, in data set [2], the inhibition at 2 µM is 17% and the inhibition at 20 µM is 96%.

For the compound `Cc1ccc(N(C)C(=O)[C@H](Cc2ccccc2)NC(=O)CNC(=O)c2ccccc2)cc1` [Compound 19, (S)-N-(2-((1-(Methyl(p-tolyl)amino)-1-oxo-3-phenylpropan-2-yl)amino)-2-oxoethyl)benzamide], the results for the half-life at 1 μmol/L in data set [3] and in data set [4] were 5 min and 22 min, respectively. The compound further showed a CC50 at 72 h in data set [1] of more than 50 µM.

Regarding `Cc1cn(CC(=O)N[C@@H](Cc2ccccc2)C(=O)N(C)c2ccccc2)c(=O)[nH]c1=O` [Compound 8, (S)-N-Methyl-2-(2-(5-methyl-2,4-dioxo-3,4-dihydropyrimidin-1(2H)-yl)acetamido)-N,3-diphenylpropanamide], the CC50 at 72 h in data set [1] is more than 50 µM. Moreover, the “Inhibition at 2 μmol/L” value in data set [2] (HIV-1 in TZM-GFP cells) is recorded as “exhibited inhibition”. Also, in data set [2], the inhibition at 2 µM amounted to 35% and the inhibition at 20 µM amounted to 95%.

On to `Cc1cn(CC(=O)N[C@@H](Cc2ccccc2)C(=O)N(C)c2cccc(Br)c2)c(=O)[nH]c1=O` [Compound 14, (S)-N-(3-Bromophenyl)-N-methyl-2-(2-(5-methyl-2,4-dioxo-3,4-dihydropyrimidin-1(2H)-yl)acetamido)-3-phenylpropanamide], for which the cytotoxic concentration (CC50) at 72 h in data set [1] is more than 50 µM. In addition, in data set [2] (HIV-1 in TZM-GFP cells), the “Inhibition at 2 μmol/L” value is “exhibited inhibition”. In data set [2], the inhibition at 2 µM was 22% and the inhibition at 20 µM amounted to 100%.

In turn, `Cc1cn(CC(=O)N[C@@H](Cc2ccccc2)C(=O)N(C)c2ccc(F)cc2)c(=O)[nH]c1=O` [Compound 12, (S)-N-(4-Fluorophenyl)-N-methyl-2-(2-(5-methyl-2,4-dioxo-3,4-dihydropyrimidin-1(2H)-yl)acetamido)-3-phenylpropanamide] showed a half-maximal cytotoxic concentration (CC50) at 72 h in data set [1] of more than 50 µM. Moreover, in data set [2], the inhibition at 2 µM is 6% and the inhibition at 20 µM amounted to 94%.

Compound `CN(C(=O)[C@H](Cc1ccccc1)NC(=O)CC1NC(=O)NC1=O)c1cccc(Cl)c1` (stereo partly drawn) [Compound 5, (2S)-N-(3-Chlorophenyl)-2-(2-(2,5-dioxoimidazolidin-4-yl)acetamido)-N-methyl-3-phenylpropanamide] yielded a half-maximal cytotoxic concentration (CC50) at 72 h in data set [1] of more than 50 µM.

As to `Cc1cn(CC(=O)N[C@@H](Cc2ccccc2)C(=O)N(C)c2cccc(Cl)c2)c(=O)[nH]c1=O` [Compound 11, (S)-N-(3-Chlorophenyl)-N-methyl-2-(2-(5-methyl-2,4-dioxo-3,4-dihydropyrimidin-1(2H)-yl)acetamido)-3-phenylpropanamide], the CC50 at 72 h in data set [1] is more than 50 µM. The “Inhibition at 2 μmol/L” value in data set [2] (HIV-1 in TZM-GFP cells) is recorded as “exhibited inhibition”. In data set [2], the inhibition at 2 µM came to 37% and the inhibition at 20 µM was found to be 95%.

Compound `CN(C(=O)[C@H](Cc1ccccc1)NC(=O)c1c[nH]c(=O)[nH]c1=O)c1ccccc1` [Compound 17, (S)-N-(1-(Methyl(phenyl)amino)-1-oxo-3-phenylpropan-2-yl)-2,4-dioxo-1,2,3,4-tetrahydropyrimidine-5-carboxamide] showed a CC50 at 72 h in data set [1] of more than 50 µM. Further, in data set [2] (HIV-1 in TZM-GFP cells), the “antiviral activity against HIV-1 (in words)” value (shortened to “antiviral activity”) was “lack of antiviral activity; also recorded: completely inactive”.

In data set [1], `Cc1cn(CC(=O)N[C@@H](Cc2ccccc2)C(=O)N(C)c2cccc(C(F)(F)F)c2)c(=O)[nH]c1=O` [Compound 15, (S)-N-Methyl-2-(2-(5-methyl-2,4-dioxo-3,4-dihydropyrimidin-1(2H)-yl)acetamido)-3-phenyl-N-(3-(trifluoromethyl)phenyl)propanamide] showed a CC50 at 72 h of more than 50 µM. In addition, the “Inhibition at 2 μmol/L” value in data set [2] (HIV-1 in TZM-GFP cells) is “exhibited inhibition”. In data set [2], the inhibition at 2 µM worked out at 28% and the inhibition at 20 µM was found to be 95%.

`Cc1cn(CC(=O)N[C@@H](C(=O)N(C)c2ccccc2)c2ccccc2)c(=O)[nH]c1=O` [Compound 16, (R)-N-Methyl-2-(2-(5-methyl-2,4-dioxo-3,4-dihydropyrimidin-1(2H)-yl)acetamido)-N,2-diphenylacetamide] displayed a CC50 at 72 h in data set [1] of more than 50 µM. For the same compound, in data set [2] (HIV-1 in TZM-GFP cells), the “antiviral activity” value is “did not inhibit HIV-1”.

As to `CN(C(=O)[C@H](Cc1ccccc1)NC(=O)CNC(=O)c1ccccc1)c1cccc(Br)c1` [Compound 24, (S)-N-(2-((1-((3-Bromophenyl)(methyl)amino)-1-oxo-3-phenylpropan-2-yl)amino)-2-oxoethyl)benzamide], the CC50 at 72 h in data set [1] was more than 50 µM. For the same compound, in data set [2], the inhibition at 2 µM worked out at 38% and the inhibition at 20 µM came to 97%.

Turning to `O=C(CNC(=O)c1ccccc1)N[C@@H](Cc1ccccc1)C(=O)N1CCC[C@H]1C(=O)Nc1ccccc1` [Compound 27, (S)-1-(Benzoylglycyl-L-phenylalanyl)-N-phenylpyrrolidine-2-carboxamide] (Bz-Gly-Phe-Pro-NHPh), the CC50 at 72 h in data set [1] is more than 50 µM.

Take `CN(C(=O)[C@H](Cc1ccccc1)NC(=O)CNC(=O)c1ccccc1)c1cccc(C(F)(F)F)c1` [Compound 25, (S)-N-(2-((1-(Methyl(3-(trifluoromethyl)phenyl)amino)-1-oxo-3-phenylpropan-2-yl)amino)-2-oxoethyl)benzamide]: in data set [1], the CC50 at 72 h is more than 50 µM. Further, in data set [2], the inhibition at 2 µM stood at 19% and the inhibition at 20 µM turned out to be 89%.

`Cc1ccc(N(C)C(=O)[C@H](Cc2ccccc2)NC(=O)Cn2cc(C)c(=O)[nH]c2=O)cc1` [Compound 9, (S)-N-Methyl-2-(2-(5-methyl-2,4-dioxo-3,4-dihydropyrimidin-1(2H)-yl)acetamido)-3-phenyl-N-(p-tolyl)propanamide] returned a CC50 at 72 h in data set [1] of more than 50 µM. Moreover, in data set [2], the inhibition at 2 µM came out at 7% and the inhibition at 20 µM amounted to 85%.

On to `CN(C(=O)[C@H](Cc1ccccc1)NC(=O)CC1NC(=O)NC1=O)c1ccccc1` (stereo partly drawn) [Compound 2, (2S)-2-(2-(2,5-Dioxoimidazolidin-4-yl)acetamido)-N-methyl-N,3-diphenylpropanamide], for which the cytotoxic concentration (CC50) at 72 h in data set [1] was more than 50 µM. In addition, the “antiviral activity” value in data set [2] (HIV-1 in TZM-GFP cells) was “completely inactive”.
